# ChEMBL document CHEMBL2146394, “Design and synthesis of pyrrolo[3,2-d]pyrimidine HER2/EGFR dual inhibitors: improvement of the physicochemical and pharmacokinetic profiles for potent in vivo anti-tumor efficacy” (Bioorg Med Chem, 2012)
# Legend:
# [1] = Apparent permeability across basolateral to apical side in human Caco2 cells at 10 umol/L; assay type: ADME, cell-based; conditions: Caco-2
# How it was run: (§1)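 Confluent Caco-2 monolayers on collagen-coated polycarbonate Transwell membranes. HBSS with 10 mmol/L HEPES, 15 mmol/L glucose and 1% BSA, pH 7.3–7.5. Compound dosed at 10 µmol/L apically (A→B) or basolaterally (B→A), 37 °C, 5% CO₂. Receivers sampled at 1 and 2 h; LC/MS/MS. Papp from receiver concentration slope; duplicates.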
# [2] = Apparent permeability across apical to basolateral side in human Caco2 cells at 10 umol/L; assay type: ADME, cell-based; conditions: Caco-2; how it was run: as §1
# [3] = biological target: Receptor tyrosine-protein kinase erbB-2 (Homo sapiens, UniProt P04626); assay: Inhibition of human N-terminal DYKDDDD tagged HER2 cytoplasmic domain amino acid 676 to 1255 expressed in baculovirus after 5 mins by scintillation counter
# Chain of Receptor tyrosine-protein kinase erbB-2 (P04626 whole entry, the tested form may be a part): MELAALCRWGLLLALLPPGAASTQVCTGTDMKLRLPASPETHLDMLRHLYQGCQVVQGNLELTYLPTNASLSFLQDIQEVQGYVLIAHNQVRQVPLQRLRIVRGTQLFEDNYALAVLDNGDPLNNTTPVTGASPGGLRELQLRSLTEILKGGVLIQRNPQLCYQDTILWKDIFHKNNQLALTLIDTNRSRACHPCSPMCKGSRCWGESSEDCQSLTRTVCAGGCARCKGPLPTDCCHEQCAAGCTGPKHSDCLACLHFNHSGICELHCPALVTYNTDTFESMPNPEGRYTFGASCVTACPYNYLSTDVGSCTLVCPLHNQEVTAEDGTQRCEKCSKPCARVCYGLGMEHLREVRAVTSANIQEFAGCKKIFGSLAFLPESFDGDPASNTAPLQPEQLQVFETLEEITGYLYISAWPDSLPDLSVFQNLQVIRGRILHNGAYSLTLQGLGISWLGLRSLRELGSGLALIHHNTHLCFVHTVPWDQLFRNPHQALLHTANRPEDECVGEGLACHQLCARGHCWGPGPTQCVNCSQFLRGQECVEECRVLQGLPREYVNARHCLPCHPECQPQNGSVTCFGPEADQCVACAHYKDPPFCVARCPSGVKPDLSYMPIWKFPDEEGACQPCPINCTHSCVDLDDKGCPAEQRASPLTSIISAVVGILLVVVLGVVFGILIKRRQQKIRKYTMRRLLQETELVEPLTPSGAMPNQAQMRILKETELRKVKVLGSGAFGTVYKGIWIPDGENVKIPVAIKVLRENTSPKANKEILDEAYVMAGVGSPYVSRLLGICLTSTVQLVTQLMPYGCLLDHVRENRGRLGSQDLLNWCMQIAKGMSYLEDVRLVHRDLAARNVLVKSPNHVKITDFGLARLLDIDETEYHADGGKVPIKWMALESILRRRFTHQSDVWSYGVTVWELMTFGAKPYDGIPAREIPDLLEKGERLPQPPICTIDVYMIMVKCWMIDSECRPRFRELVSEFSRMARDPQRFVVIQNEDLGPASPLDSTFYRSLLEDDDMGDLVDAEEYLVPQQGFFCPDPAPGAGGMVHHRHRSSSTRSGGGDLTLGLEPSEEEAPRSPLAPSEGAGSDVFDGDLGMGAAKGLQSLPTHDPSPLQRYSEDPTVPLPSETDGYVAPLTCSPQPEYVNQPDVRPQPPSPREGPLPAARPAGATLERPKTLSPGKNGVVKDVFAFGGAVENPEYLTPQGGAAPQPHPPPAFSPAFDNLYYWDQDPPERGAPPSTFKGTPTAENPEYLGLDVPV
# How it was run: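 FLAG-purified HER2 cytoplasmic domain in 50 mmol/L Tris-HCl pH 7.5, 5 mmol/L MnCl₂, 0.01% Tween-20, 2 mmol/L DTT, with poly-Glu-Tyr (4:1) and [γ-³²P]ATP. Compound and enzyme preincubated 5 min at room temperature; reaction started with ATP, 10 min at room temperature. Stopped with 10% TCA, filter-harvested, washed with 3% phosphoric acid, scintillation counted.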
# BT-474 [4] = assay: Growth inhibition of HER2 over-expressing human BT474 cells after 5 days; assay type: functional; conditions: BT-474, 120 h
# How it was run: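 BT-474 cells kept in RPMI 1640 with 10% heat-inactivated FBS. Seeded at 3×10⁴ cells/well and allowed to attach overnight. Treated continuously with compound for 5 days. Live cells counted with a particle analyzer; GI₅₀ derived.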
# [5] = biological target: Epidermal growth factor receptor (Homo sapiens, UniProt P00533); assay: Inhibition of human N-terminal DYKDDDD tagged EGFR cytoplasmic domain amino acid 669 to 1210 expressed in baculovirus after 5 mins by scintillation counter
# Chain of Epidermal growth factor receptor (P00533 whole entry, the tested form may be a part): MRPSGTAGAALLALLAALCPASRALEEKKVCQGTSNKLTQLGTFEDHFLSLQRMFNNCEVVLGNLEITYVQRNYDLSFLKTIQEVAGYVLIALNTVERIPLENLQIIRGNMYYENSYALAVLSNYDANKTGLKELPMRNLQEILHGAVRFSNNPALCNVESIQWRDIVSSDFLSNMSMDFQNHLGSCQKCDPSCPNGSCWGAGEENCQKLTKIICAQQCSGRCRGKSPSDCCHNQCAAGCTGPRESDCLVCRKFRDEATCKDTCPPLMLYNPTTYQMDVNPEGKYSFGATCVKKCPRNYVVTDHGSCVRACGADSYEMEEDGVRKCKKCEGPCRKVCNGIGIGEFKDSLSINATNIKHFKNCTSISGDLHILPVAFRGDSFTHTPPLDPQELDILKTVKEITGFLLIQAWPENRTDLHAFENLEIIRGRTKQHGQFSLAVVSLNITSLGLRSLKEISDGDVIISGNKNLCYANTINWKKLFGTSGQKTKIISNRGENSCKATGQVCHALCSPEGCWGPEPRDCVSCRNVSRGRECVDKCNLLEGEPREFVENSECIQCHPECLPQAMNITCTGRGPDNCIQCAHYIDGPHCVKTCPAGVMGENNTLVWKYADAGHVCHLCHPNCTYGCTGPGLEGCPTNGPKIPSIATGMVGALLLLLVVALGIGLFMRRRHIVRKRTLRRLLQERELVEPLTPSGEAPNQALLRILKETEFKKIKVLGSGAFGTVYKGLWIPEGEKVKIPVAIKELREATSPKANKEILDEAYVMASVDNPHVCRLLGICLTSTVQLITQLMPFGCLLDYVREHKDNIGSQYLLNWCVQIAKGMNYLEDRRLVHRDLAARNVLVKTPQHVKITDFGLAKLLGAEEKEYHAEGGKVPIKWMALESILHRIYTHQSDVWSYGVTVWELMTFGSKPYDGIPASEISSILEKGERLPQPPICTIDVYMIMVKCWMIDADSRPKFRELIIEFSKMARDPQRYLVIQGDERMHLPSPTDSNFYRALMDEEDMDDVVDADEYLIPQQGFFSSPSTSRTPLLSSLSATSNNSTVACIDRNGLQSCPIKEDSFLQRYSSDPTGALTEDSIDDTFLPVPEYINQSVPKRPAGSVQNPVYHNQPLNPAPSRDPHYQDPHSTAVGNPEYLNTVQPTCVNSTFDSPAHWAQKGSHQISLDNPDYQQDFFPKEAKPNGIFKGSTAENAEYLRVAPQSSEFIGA
# [6] = Metabolic stability in human hepatic microsomes at 1 umol/L after 20 mins; assay type: ADME; conditions: liver microsomes, read-out: Stability
# How it was run: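 Human liver microsomes (0.2 mg/mL protein) with 1 µmol/L compound in 50 mmol/L phosphate pH 7.4 plus an NADPH-generating system (glucose-6-phosphate, β-NADP⁺, G6PDH, MgCl₂). Incubated at 37 °C for 0 and 20 min, stopped with acetonitrile, duplicates. Remaining compound measured by HPLC with photodiode array detection.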
# [7] = Metabolic stability in mouse hepatic microsomes at 1 umol/L after 20 mins; assay type: ADME; conditions: liver microsomes, read-out: Stability
# BT-474 [8] = assay: Antitumor activity against human BT474 cells xenografted in BALB/c nu/nu mouse at 100 mg/kg, po bid administered 14 days measured on day 31 relative to control; assay type: functional
# How it was run: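 BT-474 xenografts: 1×10⁷ cells in Matrigel implanted subcutaneously into the right flank of female BALB/c nu/nu mice. Estradiol dipropionate 0.25 mg given intramuscularly on days 0 and 7. Tumours of 200–300 mm³ used. Dosing 100 mg/kg orally bid in 0.5% methylcellulose for 14 days. Volume a×b²/2 by calipers. T/C (%) compared at day 31.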
Compound,Papp B→A at 10 µM [1] [×10⁻⁶ cm/s],Papp A→B at 10 µM [2] [×10⁻⁶ cm/s],IC50 [3] [nM],GI50 (BT-474 [4]) [nM],IC50 [5] [nM],microsomal CLint at 1 µM [6] [µL/min/mg],microsomal CLint at 1 µM [7] [µL/min/mg],T/C (BT-474 [8]) [%]
CC(C)S(=O)(=O)CC(=O)NCCn1ccc2ncnc(Nc3ccc(Oc4cccc(C(F)(F)F)c4)c(Cl)c3)c21,,,11,48,,42,35,
CC(C)(C)S(=O)(=O)CC(=O)NCCn1ccc2ncnc(Nc3ccc(Oc4cccc(C(F)(F)F)c4)c(Cl)c3)c21,,,14,36,56,45,31,
CC(C(=O)NCCn1ccc2ncnc(Nc3ccc(Oc4cccc(C(F)(F)F)c4)c(Cl)c3)c21)S(C)(=O)=O (configuration not stated),,,7.1,34,18,30,33,

# More lines, main results first:
Papp B→A at 10 µM [1] [×10⁻⁶ cm/s],Papp A→B at 10 µM [2] [×10⁻⁶ cm/s],IC50 [3] [nM],GI50 (BT-474 [4]) [nM],IC50 [5] [nM],microsomal CLint at 1 µM [6] [µL/min/mg],microsomal CLint at 1 µM [7] [µL/min/mg],Compound,T/C (BT-474 [8]) [%]
8.29,0.52,6.3,5.2,15,18,11,CS(=O)(=O)CC(=O)NCCn1ccc2ncnc(Nc3ccc(Oc4cccc(C(F)(F)F)c4)c(Cl)c3)c21,80
,,8.5,36,31,26,22,CCS(=O)(=O)CC(=O)NCCn1ccc2ncnc(Nc3ccc(Oc4cccc(C(F)(F)F)c4)c(Cl)c3)c21,
